Source: ChEMBL document CHEMBL1132220 (J Med Chem, 1999)
Bridge positions count the residues as written; N and C are the ends. Square brackets hold non-standard residues; d marks the D form. Peptide text beside a SMILES is read from it. Phe(4-Cl) = N[C@@H](Cc1ccc(Cl)cc1)C(=O)O; Phe(4-F) = N[C@@H](Cc1ccc(F)cc1)C(=O)O; dPhe(4-F) = N[C@H](Cc1ccc(F)cc1)C(=O)O; 2Nal = N[C@@H](Cc1ccc2ccccc2c1)C(=O)O; Bta = N[C@@H](Cc1csc2ccccc12)C(=O)O; 3Pal = N[C@@H](Cc1cccnc1)C(=O)O; Tle = CC(C)(C)[C@H](N)C(=O)O; Nle = CCCC[C@H](N)C(=O)O

What was measured:
[1] = biological target: Somatostatin receptor type 5 (Homo sapiens, UniProt P35346); test: The compound was tested for binding affinity against human Somatostatin receptor type 5
Outline: (§1)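 Membranes from CHO-K1 cells transfected with the cloned human receptor. Terminated by filtration on PEI-soaked GF/C filters. Nonspecific binding defined with 1.0 μM SRIF. Mean ± SEM; single values are from one experiment.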

[2] = biological target: Somatostatin receptor type 1 (Homo sapiens, UniProt P30872); test: The compound was tested for binding affinity against human Somatostatin receptor type 1; outline: as §1
[3] = biological target: Somatostatin receptor type 3 (Homo sapiens, UniProt P32745); test: The compound was tested for binding affinity against human Somatostatin receptor type 3
Outline: (§2)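 CHO-K1 cells stably transfected (calcium phosphate) with cloned human sst3 or sst4. Membranes made in ice-cold 50 mM Tris-HCl, resuspended in 10 mM Tris-HCl, then incubated 30 min at 37 °C with 0.05 nM [125I]Tyr11-SRIF in HEPES pH 7.4 with BSA, MgCl2 and protease inhibitors. Filtered on GF/C; nonspecific binding with 1.0 µM SRIF. Mean ± SEM, or one experiment.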

[4] = biological target: Somatostatin receptor type 4 (Homo sapiens, UniProt P31391); test: The compound was tested for binding affinity against human Somatostatin receptor type 4; outline: as §2
[5] = biological target: Somatostatin receptor type 2 (Homo sapiens, UniProt P30874); test: The compound was tested for binding affinity against human Somatostatin receptor type 2
Outline: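 Membranes from CHO-K1 cells transfected with the cloned human sst2. Incubated 30 min at 37 °C with 0.05 nM [125I]MK-678 in HEPES pH 7.4 with BSA, MgCl2, Trasylol, bacitracin and PMSF. Filtration on PEI-soaked GF/C filters. Nonspecific binding defined with 1.0 μM SRIF. Mean ± SEM; single values are from one experiment.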

Sequence of Somatostatin receptor type 5 (P35346 whole entry): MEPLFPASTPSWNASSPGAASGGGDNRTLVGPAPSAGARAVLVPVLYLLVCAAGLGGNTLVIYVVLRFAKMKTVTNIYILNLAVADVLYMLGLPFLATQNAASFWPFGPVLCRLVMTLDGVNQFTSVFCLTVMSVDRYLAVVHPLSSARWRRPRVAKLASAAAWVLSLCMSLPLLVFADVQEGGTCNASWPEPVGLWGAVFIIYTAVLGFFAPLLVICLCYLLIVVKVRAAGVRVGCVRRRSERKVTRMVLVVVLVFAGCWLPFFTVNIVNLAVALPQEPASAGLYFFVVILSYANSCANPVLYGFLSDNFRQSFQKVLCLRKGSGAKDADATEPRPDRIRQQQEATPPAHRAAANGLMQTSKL
Sequence of Somatostatin receptor type 1 (P30872 whole entry): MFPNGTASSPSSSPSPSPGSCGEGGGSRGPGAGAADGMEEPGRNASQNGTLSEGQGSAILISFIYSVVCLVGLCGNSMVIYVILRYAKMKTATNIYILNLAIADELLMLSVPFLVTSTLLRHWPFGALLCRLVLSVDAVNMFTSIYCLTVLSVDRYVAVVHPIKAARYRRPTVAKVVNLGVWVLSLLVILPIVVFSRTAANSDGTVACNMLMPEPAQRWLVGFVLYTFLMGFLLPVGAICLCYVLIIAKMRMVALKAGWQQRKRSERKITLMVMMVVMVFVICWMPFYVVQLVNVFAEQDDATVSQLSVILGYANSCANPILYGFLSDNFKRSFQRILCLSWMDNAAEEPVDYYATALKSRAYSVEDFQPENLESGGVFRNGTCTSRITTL
Sequence of Somatostatin receptor type 2 (P30874 whole entry): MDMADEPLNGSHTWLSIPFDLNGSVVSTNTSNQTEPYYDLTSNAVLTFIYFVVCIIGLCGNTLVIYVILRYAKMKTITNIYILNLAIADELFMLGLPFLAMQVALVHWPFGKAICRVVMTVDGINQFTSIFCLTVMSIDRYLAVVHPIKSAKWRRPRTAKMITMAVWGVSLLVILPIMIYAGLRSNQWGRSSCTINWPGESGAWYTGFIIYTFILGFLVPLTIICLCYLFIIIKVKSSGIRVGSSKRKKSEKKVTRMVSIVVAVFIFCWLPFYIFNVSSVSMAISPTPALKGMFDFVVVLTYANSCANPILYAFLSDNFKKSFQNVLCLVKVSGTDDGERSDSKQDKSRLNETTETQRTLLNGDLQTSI
Sequence of Somatostatin receptor type 3 (P32745 whole entry): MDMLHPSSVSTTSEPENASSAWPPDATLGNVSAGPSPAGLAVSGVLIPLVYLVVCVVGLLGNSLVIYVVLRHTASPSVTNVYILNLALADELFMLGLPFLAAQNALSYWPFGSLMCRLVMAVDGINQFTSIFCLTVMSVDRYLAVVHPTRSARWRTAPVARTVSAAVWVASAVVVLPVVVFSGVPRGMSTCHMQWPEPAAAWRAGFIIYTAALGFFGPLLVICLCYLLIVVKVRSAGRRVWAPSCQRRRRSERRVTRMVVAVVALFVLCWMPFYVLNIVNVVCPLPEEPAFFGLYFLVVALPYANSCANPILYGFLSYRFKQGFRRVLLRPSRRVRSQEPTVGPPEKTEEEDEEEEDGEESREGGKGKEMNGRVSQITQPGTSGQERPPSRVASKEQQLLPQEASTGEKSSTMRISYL
Sequence of Somatostatin receptor type 4 (P31391 whole entry): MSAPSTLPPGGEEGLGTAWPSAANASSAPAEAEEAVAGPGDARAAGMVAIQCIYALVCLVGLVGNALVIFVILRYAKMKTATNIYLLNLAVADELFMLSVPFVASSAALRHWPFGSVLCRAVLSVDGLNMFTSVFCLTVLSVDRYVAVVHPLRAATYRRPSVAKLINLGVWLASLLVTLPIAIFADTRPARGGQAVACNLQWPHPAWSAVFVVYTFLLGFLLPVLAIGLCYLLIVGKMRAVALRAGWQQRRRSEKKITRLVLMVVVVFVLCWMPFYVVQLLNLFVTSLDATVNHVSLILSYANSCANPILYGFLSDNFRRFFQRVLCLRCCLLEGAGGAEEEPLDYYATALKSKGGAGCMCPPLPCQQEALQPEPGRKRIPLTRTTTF

Row | Ki [1] [nM] | Ki [2] [nM] | Ki [3] [nM] | Ki [4] [nM] | Ki [5] [nM] | SMILES
1 | 689 | > 1000 | 1350 | > 1000 | 2230 | CC[C@H](C)[C@@H]1NC(=O)[C@H](CCCCN)NC(=O)[C@@H](Cc2c[nH]c3ccccc23)NC(=O)[C@H](Cc2ccc(O)cc2)NC(=O)[C@H](NC(=O)[C@@H](N)Cc2ccc(-c3ccccc3)cc2)CSSC[C@@H](C(=O)N[C@@H](Cc2ccc(-c3ccccc3)cc2)C(N)=O)NC1=O
2 | 287 | 484 | 271 | > 1000 | 35 | CC(C)[C@@H]1NC(=O)[C@H](CCCCN)NC(=O)[C@@H](Cc2c[nH]c3ccccc23)NC(=O)[C@H](Cc2cccnc2)NC(=O)[C@H](NC(=O)[C@@H](N)Cc2ccc(F)cc2)CSSC[C@@H](C(=O)N[C@@H](Cc2ccc3ccccc3c2)C(N)=O)NC1=O
3 |  |  |  | > 1000 |  | C[C@@H](O)[C@@H]1NC(=O)[C@H](CCCCN)NC(=O)[C@@H](Cc2c[nH]c3ccccc23)NC(=O)[C@@H](Cc2cccnc2)NC(=O)C(NC(=O)[C@@H](N)Cc2ccc(Cl)cc2)CSSCC(C(=O)N[C@@H](Cc2ccc3ccccc3c2)C(N)=O)NC1=O (stereo in doubt)
4 | 260 | > 1000 | 555 | 888 | 132 | CC(C)(C)[C@@H]1NC(=O)[C@H](CCCCN)NC(=O)[C@@H](Cc2c[nH]c3ccccc23)NC(=O)[C@H](Cc2cccnc2)NC(=O)[C@H](NC(=O)[C@H](N)Cc2ccc(F)cc2)CSSC[C@@H](C(=O)N[C@@H](Cc2ccc3ccccc3c2)C(N)=O)NC1=O (H-[dPhe(4-F)][dC][3Pal][dW]K[Tle]C[2Nal]-NH2; disulfide 2-7)
5 | 734 | 60 | 397 | > 1000 | 103 | CC(C)[C@H]1NC(=O)[C@H](CCCCN)NC(=O)[C@@H](Cc2c[nH]c3ccccc23)NC(=O)[C@H](Cc2c[nH]cn2)NC(=O)C(NC(=O)[C@@H](N)Cc2cccc(F)c2)CSSCC(C(=O)N[C@@H](Cc2cccc(F)c2)C(N)=O)NC1=O (stereo in doubt)
6 | 1400 | > 1000 | 709 | > 1000 | 418 | CC(C)[C@@H]1NC(=O)[C@H](CCCCN)NC(=O)[C@@H](Cc2c[nH]c3ccccc23)NC(=O)[C@H](Cc2csc3ccccc23)NC(=O)[C@H](NC(=O)[C@@H](N)Cc2ccc3ccccc3c2)CSSC[C@@H](C(=O)N[C@@H](Cc2ccc3ccccc3c2)C(N)=O)NC1=O (H-[2Nal][dC][Bta][dW]KVC[2Nal]-NH2; disulfide 2-7)
7 | > 1000 | 1030 | 802 | > 1000 | 345 | CC(C)[C@@H]1NC(=O)[C@H](CCCCN)NC(=O)[C@@H](Cc2c[nH]c3ccccc23)NC(=O)[C@H](Cc2ccc(O)cc2)NC(=O)[C@H](NC(=O)[C@@H]2Cc3ccccc3CN2)CSSC[C@@H](C(=O)N2Cc3ccccc3C[C@H]2C(N)=O)NC1=O
8 | 814 | 845 | 126 | 672 | 76 | CCCC[C@@H]1NC(=O)[C@H](CCCCN)NC(=O)[C@@H](Cc2c[nH]c3ccccc23)NC(=O)[C@H](Cc2cccnc2)NC(=O)[C@H](NC(=O)[C@@H](N)Cc2ccc3ccccc3c2)CSSC[C@@H](C(=O)N[C@@H](Cc2ccc3ccccc3c2)C(N)=O)NC1=O (H-[2Nal][dC][3Pal][dW]K[Nle]C[2Nal]-NH2; disulfide 2-7)
9 | 535 | > 1000 | 231 | > 1000 | 26 | CC(C)(C)[C@@H]1NC(=O)[C@H](CCCCN)NC(=O)[C@@H](Cc2c[nH]c3ccccc23)NC(=O)[C@H](Cc2cccnc2)NC(=O)[C@H](NC(=O)[C@@H](N)Cc2ccc(F)cc2)CSSC[C@@H](C(=O)N[C@@H](Cc2ccc3ccccc3c2)C(N)=O)NC1=O (H-[Phe(4-F)][dC][3Pal][dW]K[Tle]C[2Nal]-NH2; disulfide 2-7)
10 | 382 | 413 | 192 | 1570 | 163 | NCCCC[C@@H]1NC(=O)[C@@H](Cc2c[nH]c3ccccc23)NC(=O)[C@H](Cc2cccnc2)NC(=O)[C@H](NC(=O)[C@@H](N)Cc2ccc3ccccc3c2)CSSC[C@@H](C(=O)N[C@@H](Cc2ccc3ccccc3c2)C(N)=O)NC(=O)CNC1=O
11 |  | > 1000 | 58 | 1640 | 19 | CC(C)(C)[C@@H]1NC(=O)[C@H](CCCCN)NC(=O)[C@@H](Cc2c[nH]c3ccccc23)NC(=O)[C@H](Cc2cccnc2)NC(=O)[C@H](NC(=O)[C@@H](N)Cc2ccc(Cl)cc2)CSSC[C@@H](C(=O)N[C@@H](Cc2ccc(Cl)cc2)C(N)=O)NC1=O
12 | 369 | 435 | 120 | > 1000 | 20 | CC(C)[C@@H]1NC(=O)[C@H](CCCCN)NC(=O)[C@@H](Cc2c[nH]c3ccccc23)NC(=O)[C@H](Cc2cccnc2)NC(=O)[C@H](NC(=O)[C@@H](N)Cc2ccc(F)cc2)CSSC[C@@H](C(=O)N[C@@H](Cc2ccc(F)cc2)C(N)=O)NC1=O
13 | 70 | 1030 | 53 | > 1000 | 14 | C[C@@H](O)[C@@H]1NC(=O)[C@H](CCCCN)NC(=O)[C@@H](Cc2c[nH]c3ccccc23)NC(=O)[C@@H](Cc2ccccn2)NC(=O)C(NC(=O)[C@@H](N)Cc2ccc(Cl)cc2)CSSCC(C(=O)N[C@@H](Cc2ccc3ccccc3c2)C(N)=O)NC1=O (stereo in doubt)
14 | 139 | > 1000 | 51 | 301 | 32 | CC(C)[C@@H]1NC(=O)[C@H](CCCCN)NC(=O)[C@@H](Cc2c[nH]c3ccccc23)NC(=O)[C@H](Cc2cccnc2)NC(=O)[C@H](NC(=O)[C@@H](N)Cc2ccc(Cl)cc2)CSSC[C@@H](C(=O)N[C@@H](Cc2ccc(Cl)cc2)C(N)=O)NC1=O
15 | 173 | 1950 | 269 | 847 | 31 | CC(C)[C@H]1NC(=O)[C@H](CCCCN)NC(=O)[C@@H](Cc2c[nH]c3ccccc23)NC(=O)[C@H](Cc2c[nH]cn2)NC(=O)C(NC(=O)[C@@H](N)Cc2ccc(F)cc2)CSSCC(C(=O)N[C@@H](Cc2ccc(F)cc2)C(N)=O)NC1=O (stereo in doubt)
16 | 110 | 238 | 175 |  | 166 | CC(C)(C)C[C@@H]1NC(=O)[C@H](CCCCN)NC(=O)[C@@H](Cc2c[nH]c3ccccc23)NC(=O)[C@H](Cc2cccnc2)NC(=O)C(NC(=O)[C@@H](N)Cc2ccc(Cl)cc2)CSSCC(C(=O)N[C@@H](Cc2ccc3ccccc3c2)C(N)=O)NC1=O (stereo in doubt)
17 | 520 | > 1000 | 100 | 895 | 12 | CC(C)(C)[C@@H]1NC(=O)[C@H](CCCCN)NC(=O)[C@@H](Cc2c[nH]c3ccccc23)NC(=O)[C@H](Cc2cccnc2)NC(=O)[C@H](NC(=O)[C@@H](N)Cc2ccc(Cl)cc2)CSSC[C@@H](C(=O)N[C@@H](Cc2ccc3ccccc3c2)C(N)=O)NC1=O (H-[Phe(4-Cl)][dC][3Pal][dW]K[Tle]C[2Nal]-NH2; disulfide 2-7)
18 | 1580 | 186 | 385 | > 1000 | 241 | CC(C)[C@@H]1NC(=O)[C@H](CCCCN)NC(=O)[C@@H](Cc2c[nH]c3ccccc23)NC(=O)[C@H](Cc2cccnc2)NC(=O)[C@H](NC(=O)[C@@H](N)Cc2ccccc2F)CSSC[C@@H](C(=O)N[C@@H](Cc2ccccc2F)C(N)=O)NC1=O
19 |  | 443 | 290 | > 1000 | 51 | C[C@@H](O)[C@@H]1NC(=O)[C@H](CCCCN)NC(=O)[C@@H](Cc2c[nH]c3ccccc23)NC(=O)[C@H](Cc2ccccc2)NC(=O)[C@H](NC(=O)[C@@H](N)Cc2ccc(Cl)cc2)CSSC[C@@H](C(=O)N[C@@H](Cc2ccc3ccccc3c2)C(N)=O)NC1=O
20 | 1380 | 34 | 93 |  | 692 | CC(C)[C@@H]1NC(=O)[C@H](CCCCN)NC(=O)[C@@H](Cc2c[nH]c3ccccc23)NC(=O)[C@@H](Cc2ccccn2)NC(=O)[C@H](NC(=O)[C@@H](N)Cc2c(F)c(F)c(F)c(F)c2F)CSSC[C@@H](C(=O)N[C@@H](Cc2c(F)c(F)c(F)c(F)c2F)C(N)=O)NC1=O
21 | 918 | 568 | 170 |  | > 1000 | CC(C)[C@@H]1NC(=O)[C@H](CCCCN)NC(=O)[C@@H](Cc2c[nH]c3ccccc23)NC(=O)[C@H](Cc2ccccn2)NC(=O)[C@H](NC(=O)[C@@H](N)Cc2c(F)c(F)c(F)c(F)c2F)CSSC[C@@H](C(=O)N[C@@H](Cc2c(F)c(F)c(F)c(F)c2F)C(N)=O)NC1=O
22 | 204 | 1690 | 108 |  | 233 | C[C@@H](O)[C@@H]1NC(=O)[C@H](CCCCN)NC(=O)[C@@H](Cc2c[nH]c3ccccc23)NC(=O)[C@H](Cc2ccccn2)NC(=O)C(NC(=O)[C@@H](N)Cc2ccc(Cl)cc2)CSSCC(C(=O)N[C@@H](Cc2ccc3ccccc3c2)C(N)=O)NC1=O (stereo in doubt)

Row | SMILES | Ki [1] [nM] | Ki [2] [nM] | Ki [3] [nM] | Ki [4] [nM] | Ki [5] [nM]
23 | CC(C)[C@@H]1NC(=O)[C@H](CCCCN)NC(=O)[C@@H](Cc2c[nH]c3ccccc23)NC(=O)[C@H](Cc2ccc(O)c(I)c2)NC(=O)C(NC(=O)[C@@H](N)Cc2ccc3ccccc3c2)CSSCC(C(=O)N[C@@H](Cc2ccc3ccccc3c2)C(N)=O)NC1=O (stereo in doubt) | 468 | > 1000 | 482 | > 1000 | 194
